{"data": "Measurements collected from several papers", "RET V804L": "Proto-oncogene tyrosine-protein kinase receptor Ret (RET, Homo sapiens, UniProt P07949, V804L)", "RET V804M": "Proto-oncogene tyrosine-protein kinase receptor Ret (RET, Homo sapiens, UniProt P07949, V804M)", "RET M918T": "Proto-oncogene tyrosine-protein kinase receptor Ret (RET, Homo sapiens, UniProt P07949, M918T)", "RET": "Proto-oncogene tyrosine-protein kinase receptor Ret (RET, Homo sapiens, UniProt P07949)", "note": "Each line is one published result; the experiments were not run side by side."}
{"Structure (SMILES)": "C=CC(=O)N1CCC(C(=O)NCC(=O)N2CCN(c3nc(-c4cnc(N)nc4C(F)F)nc(N4CCOCC4)n3)CC2)CC1", "target": "RET V804L", "effect on": "binding", "method": "competition with immobilised ligand", "tested at": "1 µM", "remaining binding [%]": 100}
{"Structure (SMILES)": "Nc1ncc2c(n1)-c1c([nH]c3ccc(C#CC4CC4)cc13)CCCC2", "target": "RET V804L", "effect on": "binding", "method": "competition with immobilised ligand", "tested at": "1 µM", "remaining binding [%]": 96}
{"Structure (SMILES)": "COc1cnc(Nc2cccc(S(N)(=O)=O)c2)nc1N1CCN(c2ccccc2)C(=O)C1", "target": "RET V804M", "effect on": "binding", "method": "competition with immobilised ligand", "tested at": "1 µM", "remaining binding [%]": 77}
{"Structure (SMILES)": "COc1cc(-c2cn(C3CCc4ccccc4N(CC(F)(F)F)C3=O)nn2)ccc1-n1ccc(C)n1 (stereo not drawn)", "target": "RET M918T", "effect on": "cell-free assay", "method": "competition with immobilised ligand", "tested at": "1 µM", "remaining binding [%]": 100}
{"Structure (SMILES)": "O=C(c1ccc(Nc2ncc(Cl)c(-c3cc4ccccc4s3)n2)cc1)N1CCC(N2CCCC2)CC1", "target": "RET V804L", "effect on": "binding", "method": "competition with immobilised ligand", "tested at": "1 µM", "remaining binding [%]": 23}
{"Structure (SMILES)": "CCCCN(CCCC)C(=O)CN1C[C@@H](c2cc(OC)c3c(c2)OCO3)[C@H](C(=O)O)[C@H]1CC(C)(C)CCC", "target": "RET V804L", "effect on": "cell-free assay", "method": "competition with immobilised ligand", "tested at": "1 µM", "remaining binding [%]": 100}
{"Structure (SMILES)": "O=C(NCCCN1CCOCC1)c1ccc(Nc2ncc(Cl)c(-c3ccc(Cl)s3)n2)cc1", "target": "RET M918T", "effect on": "binding", "method": "competition with immobilised ligand", "tested at": "1 µM", "remaining binding [%]": 15}
{"Structure (SMILES)": "CN1CCN(c2ccc(Nc3nccc(-c4cccc([N+](=O)[O-])c4)n3)cc2C(F)(F)F)CC1", "target": "RET V804M", "effect on": "binding", "tested at": "10 µM", "remaining binding [%]": 49}
{"Structure (SMILES)": "N[C@@H]1CCN(c2nccc(-c3cnn4ncccc34)n2)C1", "target": "RET", "effect on": "binding", "tested at": "1 µM", "remaining binding [%]": 100}
{"Structure (SMILES)": "CNC(=O)[C@@H]1CC[C@@H](n2c(-c3ccc4cnccc4c3)nc3ccc(C(=O)NCc4cccc(C(N)=O)c4)cc32)C1", "target": "RET", "effect on": "binding", "method": "competition with immobilised ligand", "tested at": "1 µM", "remaining binding [%]": 96}
{"Structure (SMILES)": "C[C@@H](c1ccc(-n2cnc3c(N)ncnc32)cc1)N1CCc2nn(C)c(Cc3ccccc3)c2C1=O", "target": "RET", "effect on": "binding", "method": "competition with immobilised ligand", "tested at": "0.1 µM", "remaining binding [%]": 81}
{"Structure (SMILES)": "CN(C)c1nccc(-c2cnc3ncccn23)n1", "target": "RET V804M", "effect on": "binding", "tested at": "1 µM", "remaining binding [%]": 93}
{"Structure (SMILES)": "O=C(c1ccc(Nc2ncc(Cl)c(-c3ccc(Cl)s3)n2)cc1)N1CCC(N2CCCC2)CC1", "target": "RET", "effect on": "binding", "method": "competition with immobilised ligand", "tested at": "1 µM", "remaining binding [%]": 15}
{"Structure (SMILES)": "C[C@@H]1CCN(c2nccc(-c3cnn4ncccc34)n2)C1", "target": "RET", "effect on": "binding", "tested at": "1 µM", "remaining binding [%]": 70}
{"Structure (SMILES)": "CC(C)(C)c1ccc(-c2nc(CBr)nn2-c2cccc(O)c2)cc1", "target": "RET", "effect on": "cell-free assay", "method": "competition with immobilised ligand", "tested at": "10 µM", "remaining binding [%]": 93}
{"Structure (SMILES)": "F[C@@H]1CCN(c2nccc(-c3cnn4ncccc34)n2)C1", "target": "RET M918T", "effect on": "binding", "tested at": "1 µM", "remaining binding [%]": 100}
{"Structure (SMILES)": "O=C(Nc1c[nH]nc1C(=O)NC1CCNCC1)c1cc(F)cc(F)c1", "target": "RET M918T", "effect on": "binding", "method": "competition with immobilised ligand", "tested at": "1 µM", "remaining binding [%]": 100}
{"Structure (SMILES)": "C[C@@H]1CN(c2ccc3ncc(-c4ccc5[nH]nc(C6CC6)c5c4)n3n2)C[C@H](C)O1", "target": "RET", "effect on": "binding", "method": "competition with immobilised ligand", "tested at": "0.5 µM", "remaining binding [%]": 61}
{"Structure (SMILES)": "O=C(Nc1cccnn1)N1CCC(=Cc2cccc(Oc3ccc(C(F)(F)F)cn3)c2)CC1", "target": "RET", "effect on": "cell-free assay", "method": "competition with immobilised ligand", "tested at": "1 µM", "remaining binding [%]": 100}
{"Structure (SMILES)": "O=C(c1ccc(Nc2nccc(-c3cc4ccccc4s3)n2)cc1)N1CCC(N2CCCC2)CC1", "target": "RET", "effect on": "binding", "method": "competition with immobilised ligand", "tested at": "1 µM", "remaining binding [%]": 85}
{"Structure (SMILES)": "CN1CCN(c2ccc(Nc3nccc(-c4ccccc4)n3)cc2C(F)(F)F)CC1", "target": "RET M918T", "effect on": "binding", "tested at": "10 µM", "remaining binding [%]": 27}
{"Structure (SMILES)": "Cc1cnc(Nc2ccc(C(=O)N3CCC(N4CCCC4)CC3)cc2)nc1-c1cc2ccccc2s1", "target": "RET M918T", "effect on": "binding", "method": "competition with immobilised ligand", "tested at": "1 µM", "remaining binding [%]": 5.2}
{"Structure (SMILES)": "Cn1nc(C(F)(F)F)cc1-c1cnc(N2CCc3cc(S(=O)(=O)Nc4c(F)cc(Cl)cc4F)cc(N4CCCC4=O)c32)nc1", "target": "RET V804M", "effect on": "cell-free assay", "method": "competition with immobilised ligand", "tested at": "1 µM", "remaining binding [%]": 98}
{"Structure (SMILES)": "COc1cnc(Nc2cccc(S(N)(=O)=O)c2)nc1N1CCN(c2ccccc2)CC1", "target": "RET", "effect on": "binding", "method": "competition with immobilised ligand", "tested at": "1 µM", "remaining binding [%]": 64}
{"Structure (SMILES)": "O=C(NCC1CCOCC1)c1n[nH]cc1NC(=O)c1c(F)cccc1F", "target": "RET", "effect on": "binding", "method": "competition with immobilised ligand", "tested at": "1 µM", "remaining binding [%]": 98}
{"Structure (SMILES)": "CN(C)c1nccc(-c2cnn3ncccc23)n1", "target": "RET V804M", "effect on": "binding", "tested at": "1 µM", "remaining binding [%]": 100}
{"Structure (SMILES)": "CCN1CCN(Cc2ccc(C(=O)Nc3ccc(C)c(Oc4ccc5c(c4)CC(=O)N5)c3)cc2C(F)(F)F)CC1", "target": "RET M918T", "effect on": "binding", "method": "competition with immobilised ligand", "tested at": "1 µM", "remaining binding [%]": 40}
{"Structure (SMILES)": "c1cncc(-c2cccc(Nc3nccc(NC4CCCCC4)n3)c2)c1", "target": "RET", "effect on": "binding", "method": "competition with immobilised ligand", "tested at": "10 µM", "remaining binding [%]": 14}
{"Structure (SMILES)": "CO[C@@H](C)c1c(Nc2ccc([C@@H](N(C)C(=O)C3CCS(=O)(=O)CC3)C(F)(F)F)cc2)cnc2cc(Cl)nn12", "target": "RET", "effect on": "cell-free assay", "method": "competition with immobilised ligand", "tested at": "1 µM", "remaining binding [%]": 91}
{"Structure (SMILES)": "COc1ncc2cc3ccccc3nc2c1C#N", "target": "RET V804L", "effect on": "cell-free assay", "method": "competition with immobilised ligand", "tested at": "5 µM", "remaining binding [%]": 94}
{"Structure (SMILES)": "Cc1nc(Cc2cccc(C(F)(F)F)c2)sc1-c1ccc(C(N)=O)nc1", "target": "RET V804L", "effect on": "cell-free assay", "method": "competition with immobilised ligand", "tested at": "1 µM", "remaining binding [%]": 86}
{"Structure (SMILES)": "CC1CCCN1c1nccc(-c2cnn3ncccc23)n1 (stereo not drawn)", "target": "RET M918T", "effect on": "binding", "tested at": "1 µM", "remaining binding [%]": 89}
{"Structure (SMILES)": "C[C@@H]1CN(c2cc(-c3nn(C)c4ccc(OC5(C)CC5)cc34)ncn2)C[C@H](C)O1", "target": "RET V804L", "effect on": "cell-free assay", "method": "competition with immobilised ligand", "tested at": "1 µM", "remaining binding [%]": 72}
{"Structure (SMILES)": "CN(c1nccc(-c2cnn3ncccc23)n1)C1CC1", "target": "RET", "effect on": "binding", "tested at": "1 µM", "remaining binding [%]": 84}
{"Structure (SMILES)": "CNC(=O)c1ccc(Nc2ncc(C(F)(F)F)c(NCc3nccnc3N(C)S(C)(=O)=O)n2)cc1", "target": "RET V804M", "effect on": "cell-free assay", "method": "competition with immobilised ligand", "tested at": "0.1 µM", "remaining binding [%]": 30}
{"Structure (SMILES)": "O=C(NCCCN1CCOCC1)c1ccc(Nc2nccc(-c3cc4ccccc4s3)n2)cc1", "target": "RET V804L", "effect on": "binding", "method": "competition with immobilised ligand", "tested at": "1 µM", "remaining binding [%]": 100}
